Compound activity (PubChem BioAssay)
A selection: hits, their analogues and other compounds. The true share with any hit is near 1.8%.
CHRM5 PAM: human M5 muscarinic receptor positive allosteric modulators, primary screen, CHO-K1 cells, Fluo-8 calcium fluorescence; CHO-K1 hM5, ACh EC20 PAM; 0% = ACh EC20, 100% = ACh EC100; activation, % at 3 µM; 360,000 tested, 0.3% active; AID 624038, 2012;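 active means activation above the run cutoff, the mean activation of all test compounds plus 3 SD, cut at about 18% in these data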
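System: CHO-K1 cell line with stable human muscarinic M5 receptor expression | Also added: EC20 acetylcholine as agonist stimulus | Compound: One concentration, 3 µM final (nominal) | Timing: Fluo-8 loading 80 min at 37 °C plus 30 min room temperature | Measured by: Fluo-8 calcium dye fluorescence, kinetic read | Read-out basis: % activation, ACh-normalized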
CHRM4 PAM: human M4 muscarinic receptor positive allosteric modulators, primary screen, CHO-K1 cells, Fluo-8 calcium fluorescence. Muscarinic acetylcholine receptor M4 (Homo sapiens), P08173. CHO-K1 hM4/Gqi5, ACh EC20; 0% = ACh EC20, 100% = maximal ACh. activation, % at 3 µM. 360,000 tested, 0.4% active;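 active means activation above its plate's cutoff, the mean activation of sample wells plus 3 SD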
Target sequence (P08173 whole entry, looked up): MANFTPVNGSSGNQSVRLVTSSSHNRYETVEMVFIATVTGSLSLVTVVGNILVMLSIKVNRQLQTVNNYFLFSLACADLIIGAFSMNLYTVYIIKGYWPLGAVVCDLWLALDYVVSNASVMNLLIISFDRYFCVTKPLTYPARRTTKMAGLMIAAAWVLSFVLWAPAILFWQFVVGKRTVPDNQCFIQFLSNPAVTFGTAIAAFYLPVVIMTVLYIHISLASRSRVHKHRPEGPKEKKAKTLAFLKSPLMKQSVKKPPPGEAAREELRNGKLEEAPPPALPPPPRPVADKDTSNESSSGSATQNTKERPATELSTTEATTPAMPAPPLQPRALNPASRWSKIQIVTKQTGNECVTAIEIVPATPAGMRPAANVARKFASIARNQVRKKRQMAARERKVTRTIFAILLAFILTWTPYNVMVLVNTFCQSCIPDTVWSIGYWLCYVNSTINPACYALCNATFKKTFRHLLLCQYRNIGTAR
M5 ag: human M5 muscarinic receptor agonists, primary screen, CHO-K1 cells, Fluo-8 calcium fluorescence. CHO-K1 hM5 cells; 0% DMSO wells, 100% maximal acetylcholine response. 360,000 tested, 0.19% active. AID 624037, 2012. Muscarinic acetylcholine receptor M5 (Homo sapiens), P08912. activation, % at 3 µM;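 active means activation above the run's mean over test compounds plus 3 SD, cut at about 23% in these data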;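 further: signal is peak over basal fluorescence ratio across the kinetic read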
CHRM4 antagonist: human M4 muscarinic receptor antagonists, primary screen, CHO cells, Fluo-8 calcium fluorescence. inhibition, % at 3 µM. 360,000 tested, 0.73% active. Muscarinic acetylcholine receptor M4 (Homo sapiens), P08173. CHO-hM4 cells, ACh EC80. AID 624125, 2012;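 active means inhibition above its plate's cutoff, the mean inhibition of sample wells plus 3 SD, cut at about 27% in these data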;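 further: 0% = acetylcholine EC80 with DMSO and 100% = DMSO without agonist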
M5 antag: human M5 muscarinic receptor antagonists, primary screen, CHO cells, Fluo-8 calcium fluorescence. Muscarinic acetylcholine receptor M5 (Homo sapiens), P08912. CHO-hM5 cells, ACh EC80. inhibition, % at 3 µM. 360,000 tested, 0.59% active;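 active means inhibition above a per-plate cutoff, the mean of that plate's test compounds plus 3 SD, cut at about 27% in these data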;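 further: 0% = acetylcholine EC80 with DMSO and 100% = DMSO without agonist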
CHRM4 agonist: human M4 muscarinic receptor agonists, primary screen, CHO-K1 cells, Fluo-8 calcium fluorescence. activation, % at 3 µM. Muscarinic acetylcholine receptor M4 (Homo sapiens), P08173. 360,000 tested, 0.14% active. CHO-K1 hM4/Gqi5; vehicle 0%, full acetylcholine response 100%. AID 624127, 2012;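 active means activation above the run mean over all test wells plus 3 SD, cut at about 32% in these data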;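 further: peak over basal fluorescence ratio per well then scaled between controls; 0% = DMSO wells and 100% = acetylcholine at EC100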
Starred values were filed as active, the others as inactive.

COc1cc(/C=C/[N+](=O)[O-])ccc1O was read as CHRM5 PAM 10.7, CHRM4 PAM 3.3, M5 ag 10.2, CHRM4 antagonist 15.9, M5 antag -7.9 and CHRM4 agonist 1.5.
`COc1cc(C2c3cc4c(cc3CC3COC(=O)C32)OCO4)cc(OC)c1OC` (stereo not drawn) gave CHRM5 PAM 5.7, CHRM4 PAM 3.2, M5 ag -0.7, CHRM4 antagonist -8.8, M5 antag 1.0 and CHRM4 agonist 0.8.
C=C1C(=O)O[C@@H]2C[C@@H](C)[C@@H]3C=CC(=O)[C@@]3(C)[C@@H](OC(=O)CC(=O)O[C@H]3[C@@H]4C(=C)C(=O)O[C@@H]4C[C@@H](C)[C@@H]4C=CC(=O)[C@]43C)[C@H]12 was read as CHRM5 PAM 4.3, CHRM4 PAM -2.5, M5 ag -1.0, CHRM4 antagonist 38.6*, M5 antag 13.9 and CHRM4 agonist 1.0.
Screening O=c1[nH]c2ccccc2n1C1CCN(C(c2nnnn2Cc2ccccc2)C2CC2)CC1 (stereo not drawn) returned CHRM5 PAM -18.2, CHRM4 PAM -13.3, M5 ag 13.6, CHRM4 antagonist 28.7*, M5 antag 23.7 and CHRM4 agonist 24.2.
`O=c1[nH]c(=O)n(Cc2ccc(F)cc2)c(O)c1C=NCC1CCCO1` (stereo not drawn) gave CHRM5 PAM 37.8*, CHRM4 PAM 5.6, M5 ag 0.1, CHRM4 antagonist -10.2, M5 antag -17.6 and CHRM4 agonist 1.1.
`COC12c3ccccc3-c3ccccc3C1C(C(=O)O)C2C(=O)O` (stereo not drawn) gave CHRM5 PAM 2.6, CHRM4 PAM 5.6, M5 ag 3.4, CHRM4 antagonist 4.2, M5 antag -3.2 and CHRM4 agonist 0.6.
`O=C1NC(=O)C(=Cc2ccc(-c3ccc(F)cc3O)o2)C(=O)N1` gave CHRM5 PAM 5.0, CHRM4 PAM 26.2*, M5 ag 25.0*, CHRM4 antagonist -6.3, M5 antag 15.9 and CHRM4 agonist 12.0.
For CC(C)c1ccc(NC(=O)N2C[C@H]3C[C@@H](C2)c2cccc(=O)n2C3)cc1 the results were CHRM5 PAM 2.9, CHRM4 PAM 4.5, M5 ag 2.1, CHRM4 antagonist -17.9, M5 antag 2.2 and CHRM4 agonist 1.5.
COc1cc(CNCCc2ccc3c(c2)OCO3)cc(OC)c1OC was read as CHRM5 PAM -1.7, CHRM4 PAM 4.7, M5 ag 1.8, CHRM4 antagonist -5.4, M5 antag 12.0 and CHRM4 agonist 2.1.
For CCN1CCN(c2cn[nH]c(=O)c2Cl)CC1 the results were CHRM5 PAM -1.4, CHRM4 PAM 3.8, M5 ag -6.6, CHRM4 antagonist 2.8, M5 antag 0.5 and CHRM4 agonist 1.3.
Cc1ccc2c(C)c3ccc4ccccc4c3c[n+]2c1 was read as CHRM5 PAM 4.3, CHRM4 PAM -1.3, M5 ag -1.8, CHRM4 antagonist 4.5, M5 antag 14.7 and CHRM4 agonist 0.6.
Screening CC(=O)c1cn(CC(=O)NCCc2c[nH]c3ccccc23)c2ccccc12 returned CHRM5 PAM -17.6, CHRM4 PAM -8.8, M5 ag 6.3, CHRM4 antagonist 12.3, M5 antag 11.1 and CHRM4 agonist 17.2.
Screening C[n+]1c(-c2ccccc2)cc(CCCCc2cc(-c3ccccc3)[n+](C)c(-c3ccccc3)c2)cc1-c1ccccc1 returned CHRM5 PAM -22.9, CHRM4 PAM -21.1, M5 ag -16.3, CHRM4 antagonist 46.5*, M5 antag 19.8 and CHRM4 agonist 0.5.
COc1cc(Br)cc(CN2CCN(C)CC2)c1O was read as CHRM5 PAM -19.8, CHRM4 PAM -14.4, M5 ag -6.3, CHRM4 antagonist 41.0*, M5 antag 9.8 and CHRM4 agonist 0.7.
`COC(=O)C1=C(c2ccc(OC)c(OC)c2)C[C@@H]2CC[C@H]1N2C(=O)N1CCCCC1` gave CHRM5 PAM 6.8, CHRM4 PAM 20.1, M5 ag -0.7, CHRM4 antagonist -9.1, M5 antag -4.0 and CHRM4 agonist 1.1.
For OC(CN1CCCCC1)c1c[nH]c2ccccc12 (stereo not drawn) the results were CHRM5 PAM -14.3, CHRM4 PAM -18.0, M5 ag -5.1, CHRM4 antagonist 86.0*, M5 antag 24.9 and CHRM4 agonist 0.5.
Screening COC1CC2C=C(C)C=CC=CC(=O)NC(c3ccccc3)CC=CCCC(O)CC(=O)C2=C1O (stereo not drawn) returned CHRM5 PAM -20.0, CHRM4 PAM -14.1, M5 ag 16.4, CHRM4 antagonist 87.1*, M5 antag 53.8* and CHRM4 agonist 20.8.
C[C@]12CC[C@@H](O)CC1=CCC1C2CC[C@@]2(C)C1C[C@@H](F)[C@H]2O (stereo partly drawn) was read as CHRM5 PAM -0.5, CHRM4 PAM 3.5, M5 ag 1.9, CHRM4 antagonist -2.9, M5 antag 16.7 and CHRM4 agonist 3.0.
Screening C=CCn1c(O)c(C(CC)=NC(C)c2ccccc2)c(=O)[nH]c1=O (stereo not drawn) returned CHRM5 PAM 3.5, CHRM4 PAM -2.2, M5 ag 2.3, CHRM4 antagonist -0.9, M5 antag -3.3 and CHRM4 agonist 7.9.
Screening O=C(c1ccc2c(c1)OCO2)C1CCCN(CC2CCCCC2)C1 (stereo not drawn) returned CHRM5 PAM -11.0, CHRM4 PAM -23.8, M5 ag -11.0, CHRM4 antagonist 40.9*, M5 antag 7.9 and CHRM4 agonist 0.2.
For CSCCC(c1nnnn1Cc1ccccc1)N1CCC(n2c(=O)[nH]c3ccccc32)CC1 (stereo not drawn) the results were CHRM5 PAM -11.5, CHRM4 PAM -14.8, M5 ag 30.3*, CHRM4 antagonist 22.7, M5 antag 6.6 and CHRM4 agonist 23.3.
For Nc1ccnn1C1CCNCC1 the results were CHRM5 PAM -5.4, CHRM4 PAM -1.5, M5 ag -3.4, CHRM4 antagonist -4.6, M5 antag 27.0* and CHRM4 agonist 0.4.
Screening CCOC(=O)C1(CCOc2ccccc2)CCN(C(C)CSC)CC1 (stereo not drawn) returned CHRM5 PAM -16.4, CHRM4 PAM -10.9, M5 ag -7.8, CHRM4 antagonist 6.8, M5 antag 12.5 and CHRM4 agonist 1.6.
COc1ccc(Br)cc1CN1CCN(CCO)CC1 was read as CHRM5 PAM 5.4, CHRM4 PAM 8.2, M5 ag -3.8, CHRM4 antagonist 5.1, M5 antag -1.9 and CHRM4 agonist 1.0.
